Results reported in ChEMBL document CHEMBL5390282, “Discovery of tert-Butyl Ester Based 6-Diazo-5-oxo-l-norleucine Prodrugs for Enhanced Metabolic Stability and Tumor Delivery” (J Med Chem, 2023).
One block for each compound: values may come before it.

Key:
[1] = Stability in human P493B cells suspended in human plasma assessed as tumor cell to plasma partitioning ratio at 20 uM incubated for 1 hr; format: ADME, cell-based
In short: (§1)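 P493B cells resuspended in human plasma at 10 million cells/mL and preincubated 5 min at 37 °C. Prodrug spiked at 20 μM final and incubated 1 h at 37 °C, in triplicate. Cells pelleted at 1000g. Plasma and pellet each analysed by LC-MS for intact prodrug and DON, with calibration made in each matrix. Partitioning expressed as cell/plasma ratio.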

[2] = Prodrug conversion in tumor of C57BL/6 mouse model with CES-/- bearing mouse EL4 cells assessed as AUC (0 to t) of DON metabolite at 2.9 mg/kg, sc measured upto 6 hrs by LC-MS analysis; format: ADME, organism-based, Neoplasm; conditions: in vivo
In short: (§2)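 CES1–/– C57BL/6 mice with flank EL4 tumours (about 400 mm3) dosed SC at 2.9 mg/kg (1 mg/kg DON equivalent) in ethanol:Tween 80:saline (5:10:85). Plasma, tumour and jejunum sampled 0–6 h after dosing. DON quantified by LC-MS/MS after dabsyl chloride derivatization, glutamate-d5 internal standard. Cmax, Tmax and AUC derived by noncompartmental analysis.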

[3] = Prodrug conversion in C57BL/6 mouse model with CES-/- bearing mouse EL4 cells assessed as concentration of DON release in tumor administered subcutaneously at 1 mg/kg DON equivalent measured after 30 mins; format: ADME, organism-based; conditions: in vivo, sc, 0.5 h, read-out: Drug metabolism
In short: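 Male and female CES1–/– C57BL/6 mice, 6–8 weeks old, each carrying a flank EL4 tumour (1 × 10^6 cells SC in PBS, grown to about 400 mm3). Prodrug dissolved just before use in ethanol:Tween 80:saline (5:10:85) and given once SC at 1 mg/kg DON equivalent, n = 3. At 30 min, plasma and tumour collected. DON measured by LC-MS/MS after dabsyl chloride derivatization, glutamate-d5 internal standard, calibration 0.03–100 nmol/mL.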

[4] = Prodrug conversion in tumor of C57BL/6 mouse model with CES-/- bearing mouse EL4 cells assessed as half life of DON metabolite at 2.9 mg/kg, sc measured upto 6 hrs by LC-MS analysis; format: ADME, organism-based, Neoplasm; conditions: in vivo; in short: as §2
[5] = Prodrug conversion of C57BL/6 mouse model with CES-/- bearing mouse EL4 cells assessed as ratio of DON metabolite AUC (0 to t) in tumor to jejunum at 2.9 mg/kg, sc measured upto 6 hrs by LC-MS analysis; format: ADME, organism-based; conditions: in vivo; in short: as §2
[6] = Prodrug conversion in human P493B cells suspended in human plasma assessed as DON metabolite concentration at 20 uM incubated for 1 hr; format: ADME, cell-based; in short: as §1
P493B = assay: Antiproliferative activity against human P493B cells assessed as reduction in cell viability incubated for 72 hrs by Cell Titer 96 Aqueous assay; format: functional, cell-based
In short: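 P493B lymphoma cells seeded at 20 000 cells/well. Test agent added as half-log serial dilutions in 0.2% DMSO final, then 72 h growth. CellTiter 96 AQueous reagent added for 2 h and absorbance read at 490 nm. Viability scaled between untreated cells (100%) and cell-free medium (0%). EC50 obtained by nonlinear regression of log-transformed data.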

[7] = Prodrug conversion in tumor of C57BL/6 mouse model with CES-/- bearing mouse EL4 cells assessed as Tmax of DON metabolite at 2.9 mg/kg, sc measured upto 6 hrs by LC-MS analysis; format: ADME, organism-based, Neoplasm; conditions: in vivo; in short: as §2
[8] = Prodrug conversion in tumor of C57BL/6 mouse model with CES-/- bearing mouse EL4 cells assessed as Cmax of DON metabolite at 2.9 mg/kg, sc measured upto 6 hrs by LC-MS analysis; format: ADME, organism-based, Neoplasm; set-up: dose 2.9 mg/kg, time < 6 hrs, route sc; conditions: in vivo; in short: as §2
[9] = Prodrug conversion in C57BL/6 mouse model with CES-/- bearing mouse EL4 cells assessed as ratio of DON metabolite AUC in tumor to jejunum at 2.9 mg/kg, sc measured upto 6 hrs by LC-MS analysis; format: ADME, organism-based; conditions: in vivo; in short: as §2
[10] = Prodrug conversion in plasma of C57BL/6 mouse model with CES-/- bearing mouse EL4 cells assessed as AUC of DON metabolite at 2.9 mg/kg, sc measured upto 6 hrs by LC-MS analysis; format: ADME, organism-based; set-up: time < 6 hrs, dose 2.9 mg/kg, route sc; conditions: in vivo; in short: as §2
[11] = Prodrug conversion in jejunum of C57BL/6 mouse model with CES-/- bearing mouse EL4 cells assessed as Cmax of DON metabolite at 2.9 mg/kg, sc measured upto 6 hrs by LC-MS analysis; format: ADME, organism-based; set-up: dose 2.9 mg/kg, time < 6 hrs, route sc; conditions: in vivo; in short: as §2
[12] = Prodrug conversion in plasma of C57BL/6 mouse model with CES-/- bearing mouse EL4 cells assessed as Tmax of DON metabolite at 2.9 mg/kg, sc measured upto 6 hrs by LC-MS analysis; format: ADME, organism-based; conditions: in vivo; in short: as §2
[13] = Prodrug conversion in jejunum of C57BL/6 mouse model with CES-/- bearing mouse EL4 cells assessed as half life of DON metabolite at 2.9 mg/kg, sc measured upto 6 hrs by LC-MS analysis; format: ADME, organism-based; conditions: in vivo; in short: as §2
[14] = Chemical stability of compound at pH 7.4 at 10 uM incubated for 24 hrs by HRMS analysis; format: physicochemical; conditions: buffer, pH 7.4, 24 h
In short: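 Prodrug spiked at 10 μM into pH 7.4 buffer and held at 37 °C for 24 h. Loss of prodrug followed by HRMS.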

[15] = Drug concentration in jejunum of C57BL/6 mouse model with CES-/- bearing mouse EL4 cells at 2.9 mg/kg, sc measured upto 6 hrs by LC-MS analysis; format: ADME, organism-based; in short: as §2
[16] = Stability in human P493B cells suspended in human plasma assessed as DON metabolite release at 20 uM incubated for 1 hr; format: ADME, cell-based; in short: as §1
[17] = Prodrug conversion in plasma of C57BL/6 mouse model with CES-/- bearing mouse EL4 cells assessed as AUC (0 to t) of DON metabolite at 2.9 mg/kg, sc measured upto 6 hrs by LC-MS analysis; format: ADME, organism-based; conditions: in vivo; in short: as §2
[18] = Prodrug conversion in plasma of C57BL/6 mouse model with CES-/- bearing mouse EL4 cells assessed as Cmax of DON metabolite at 2.9 mg/kg, sc measured upto 6 hrs by LC-MS analysis; format: ADME, organism-based; set-up: time < 6 hrs, dose 2.9 mg/kg, route sc; conditions: in vivo; in short: as §2
[19] = Prodrug conversion in C57BL/6 mouse model with CES-/- bearing mouse EL4 cells assessed as ratio of DON metabolite AUC in tumor to plasma at 2.9 mg/kg, sc measured upto 6 hrs by LC-MS analysis; format: ADME, organism-based; conditions: tumour; in short: as §2
[20] = Stability in human plasma suspended with human P493B cells assessed as tumor cell to plasma partitioning at 20 uM incubated for 1 hr; format: ADME; in short: as §1
[21] = Prodrug conversion in plasma of C57BL/6 mouse model with CES-/- bearing mouse EL4 cells assessed as half life of DON metabolite at 2.9 mg/kg, sc measured upto 6 hrs by LC-MS analysis; format: ADME, organism-based; conditions: in vivo; in short: as §2
[22] = Prodrug conversion in jejunum of C57BL/6 mouse model with CES-/- bearing mouse EL4 cells assessed as AUC of DON metabolite at 2.9 mg/kg, sc measured upto 6 hrs by LC-MS analysis; format: ADME, organism-based; set-up: dose 2.9 mg/kg, time < 6 hrs, route sc; conditions: in vivo; in short: as §2
[23] = Prodrug conversion in jejunum of C57BL/6 mouse model with CES-/- bearing mouse EL4 cells assessed as Tmax of DON metabolite at 2.9 mg/kg, sc measured upto 6 hrs by LC-MS analysis; format: ADME, organism-based; conditions: in vivo; in short: as §2
[24] = Prodrug conversion of C57BL/6 mouse model with CES-/- bearing mouse EL4 cells assessed as ratio of DON metabolite AUC (0 to t) in tumor to plasma at 2.9 mg/kg, sc measured upto 6 hrs by LC-MS analysis; format: ADME, organism-based; conditions: tumour; in short: as §2
[25] = Prodrug conversion in tumor of C57BL/6 mouse model with CES-/- bearing mouse EL4 cells assessed as AUC of DON metabolite at 2.9 mg/kg, sc measured upto 6 hrs by LC-MS analysis; format: ADME, organism-based, Neoplasm; set-up: time < 6 hrs, dose 2.9 mg/kg, route sc; conditions: in vivo; in short: as §2
[26] = Prodrug conversion in jejunum of C57BL/6 mouse model with CES-/- bearing mouse EL4 cells assessed as AUC (0 to t) of DON metabolite at 2.9 mg/kg, sc measured upto 6 hrs by LC-MS analysis; format: ADME, organism-based; conditions: in vivo; in short: as §2

Ratio [1]: 140 | AUCt [2]: 13.7 nmol·h/g | concentration [3]: 5.49 µM | t1/2 [4]: 83.4 min | Ratio AUC [5]: 4.4 | Drug metabolism [6]: 46.7 µM | Tmax [7]: 30 min | Cmax [8]: 5.49 µM | Ratio AUC [9]: 3.92 | AUC [10]: 3.97 µM·h | Cmax [11]: 1.54 µM | Tmax [12]: 30 min | t1/2 [13]: 59.4 min | Stability [14]: Stable | concentration at 6 h [15]: < 0.01 µM | Stability [16]: Unstable | AUCt [17]: 3.8 nmol·h/g | Cmax [18]: 1.86 µM | Ratio AUC [19]: 3.63 | Stability [20]: Stable | t1/2 [21]: 87 min | AUC [22]: 3.67 µM·h | Tmax [23]: 60 min | Ratio AUC [24]: 3.6 | AUC [25]: 14.4 µM·h | AUCt [26]: 3.13 nmol·h/g
Structure (SMILES): CN(C)CC(=O)N[C@@H](Cc1ccccc1)C(=O)N[C@@H](CCC(=O)C=[N+]=[N-])C(=O)OC(C)(C)C
Activity (P493B): Dose-Dependent Effect

Ratio [1]: 180 | concentration [3]: 1.21 µM | Drug metabolism [6]: 9.1 µM | Stability [14]: Stable | Stability [16]: Unstable | Stability [20]: Stable
Structure (SMILES): CC(=O)N[C@@H](Cc1c[nH]c2ccccc12)C(=O)N[C@@H](CCC(=O)C=[N+]=[N-])C(=O)OC(C)C [SIRPIGLENASTAT]
Activity (P493B): Dose-Dependent Effect

concentration [3]: 4.16 µM
Structure (SMILES): CN(C)CC(=O)N[C@@H](Cc1ccc(C(F)(F)F)cc1)C(=O)N[C@@H](CCC(=O)C=[N+]=[N-])C(=O)OC(C)(C)C

Structure (SMILES): CN(C)CC(=O)N[C@@H](CCc1ccccc1)C(=O)N[C@@H](CCC(=O)C=[N+]=[N-])C(=O)OC(C)(C)C
concentration [3]: 4.52 µM
